Ins promoter up: insulin promoter activators in MIN6 cells, imaging, high-content screening, mouse beta cells | AID 1625, 2009 | MIN6 insulin promoter-GFP reporter; active compounds read high | z-score at 5 µM | hit rate 0.3% among 190,000;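 active = z-score above 3 at 5 µM with at least 500 cells counted in the well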
HSV augment: enhancers of HSV replication in host cells, fold increase, host cell viability; maximum fold increase; HSV replication augmentation in cells; hit rate 0.005% among 220,000; AID 1956, 2009; in the data active = maximum fold increase above about 1.5; tested in PC3 cells
Dynein transport: inhibitors of GR-EGFP nuclear translocation, primary screen, dynein cargo transport inhibitor project, imaging, high-content, 3617.4 mouse cells. hit rate 0.47% among 220,000. z-score, hits read low. test concentration mostly 20 µM; stimulated with dexamethasone, 1 µM; active compounds read low;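 active = plate z-score of nuclear minus cytoplasmic receptor signal below a set negative limit, without overly bright fluorescence or cell loss, cut at about -3.5 in these data, passing the limit was not always enough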;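 also: z-score of nuclear minus cytoplasmic ring GR-EGFP intensity difference per well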
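Also added: dexamethasone, 1.0 µM final. Medium: tet-free, stripped-serum medium. Detection: fixed, Hoechst-stained cells imaged at 10x for EGFP. Read-out: nuclear-to-cytoplasmic GR-EGFP distribution per well. Times: induction 48 h, compound 1 h, agonist 30 min.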
Autophagy mod: autophagy modulators in MEF cells, primary screen, imaging, high-content, MEF GFP-LC3; hit rate 0.98% among 190,000; MEF GFP-LC3 puncta imaging; test concentration mostly 10 µM; calls only at 10 µM (by protocol);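 active = percentage of spot-positive cells more than 3 SD above its plate mean, without a fluorescence outlier flag or 80% toxicity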;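 also: spot-positive cell cutoff set from DMSO-treated cells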
Furin inhibitor: human furin inhibitors, primary screen, biochemical, fluorescence intensity; purified furin, fluorogenic substrate cleavage; inhibition, % at 20 µM or 30 µM; hit rate 0.061% among 220,000; in the data active = inhibition above about 25%
Target sequence (P09958 108-714 limits assumed): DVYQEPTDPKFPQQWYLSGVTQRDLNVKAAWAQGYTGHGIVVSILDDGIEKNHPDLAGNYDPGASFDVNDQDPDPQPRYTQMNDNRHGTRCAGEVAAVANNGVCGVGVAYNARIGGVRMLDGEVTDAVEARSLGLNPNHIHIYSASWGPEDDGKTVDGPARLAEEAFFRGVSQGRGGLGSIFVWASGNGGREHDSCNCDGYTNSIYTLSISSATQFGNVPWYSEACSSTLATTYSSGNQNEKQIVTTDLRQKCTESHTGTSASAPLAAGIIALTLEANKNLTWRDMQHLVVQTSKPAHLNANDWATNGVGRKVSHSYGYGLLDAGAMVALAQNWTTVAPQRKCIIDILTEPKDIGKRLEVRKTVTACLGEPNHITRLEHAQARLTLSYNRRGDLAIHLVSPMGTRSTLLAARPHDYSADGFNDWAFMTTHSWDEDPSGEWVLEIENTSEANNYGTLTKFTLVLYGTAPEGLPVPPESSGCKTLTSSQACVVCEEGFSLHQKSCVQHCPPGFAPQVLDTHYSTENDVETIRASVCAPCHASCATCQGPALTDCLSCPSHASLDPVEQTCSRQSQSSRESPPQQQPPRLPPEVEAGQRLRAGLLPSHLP
INS promoter inh: inhibitors of insulin promoter-driven GFP, primary screen, imaging, TRM-6 cells (human fetal islet line), eGFP reporter, cell count | reporter expression induced with tamoxifen | inhibition, % at 2 µM | hit rate 0.9% among 130,000;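 active = inhibition above the mean plus 3 SD, with well images judged a real hit on visual review, cut at about 60% in these data, passing the limit was not always enough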
Dynein inh conf: dynein cargo transport inhibitors, GR-EGFP translocation, confirmation, imaging, high-content imaging, GR-EGFP cells | shares compounds with Dynein transport | 3617.4 GR-EGFP nuclear translocation imaging, dexamethasone-induced | calls only at 20 µM | hit rate 69% among 1,000 | AID 463116, 2010;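 active = inhibition of receptor movement into the nucleus at or above a set limit in both runs, with normal cell brightness and cell count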;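 also: dexamethasone at 1 µM final in well for 30 min; nuclear minus cytoplasmic GR-EGFP mean intensity difference in channel 2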
* = called active by the depositor. Only some compounds are listed: those with a hit (about 2% of all), similar ones and a draw of the others.

What do the screens show for `CCOCCCNC1=C(Cl)C(=O)c2ccccc2C1=O`?
Ins promoter up: 0.58; HSV augment: inactive; Dynein transport: -5.3*; Furin inhibitor: -7; Dynein inh conf: active

What do the screens show for `CNc1ccc(Br)cc(C(=O)/C=C/c2ccc(OC)cc2)c1=O`?
Ins promoter up: 0.4; HSV augment: inactive; Dynein transport: -0.46; Autophagy mod: inactive; Furin inhibitor: -5; INS promoter inh: 14

How did O=C(Nc1cnccn1)Nc1ccc(Cl)cc1Cl do in these assays?
Ins promoter up: -0.64; HSV augment: inactive; Dynein transport: -0.58; Autophagy mod: inactive; Furin inhibitor: -27; INS promoter inh: 47

What do the screens show for `CN(C)C(=O)C1C2NC(=S)N(c3ccc(Cl)cc3)C1(C)Oc1ccc(Cl)cc12` (stereo not given)?
Ins promoter up: -0.5; HSV augment: inactive; Dynein transport: -0.3; Autophagy mod: inactive; Furin inhibitor: -34; INS promoter inh: -7

What do the screens show for `O=C(CCn1c(=O)oc2ccccc21)NCCN1CCc2ccccc2C1`?
Ins promoter up: 0.07; HSV augment: inactive; Dynein transport: -0.48; Autophagy mod: inactive; Furin inhibitor: -9; INS promoter inh: -31

Results for CCOC(=O)c1cn(-c2c(Cl)cccc2Cl)c2cc(Cl)c([N+](=O)[O-])cc2c1=O ?
Ins promoter up: -0.66; HSV augment: inactive; Dynein transport: -4.4*; Autophagy mod: inactive; Furin inhibitor: -13; INS promoter inh: 21; Dynein inh conf: active

What do the screens show for `CCOc1cc(/C=C\[N+](=O)[O-])ccc1OCC(=O)Nc1ccccc1C`?
Ins promoter up: 1.3; HSV augment: inactive; Dynein transport: -3.6*; Autophagy mod: inactive; Furin inhibitor: -14; Dynein inh conf: active

How did CN(C)c1ccc(/C=C2\CCC/C(=C\c3ccccc3)C2=O)cc1 do in these assays?
HSV augment: inconclusive; Dynein transport: -6.3; Autophagy mod: inactive; Furin inhibitor: -9; INS promoter inh: -120; Dynein inh conf: inactive

How did COc1cccc(/C(O)=C/c2nc3ccc(C(=O)NCCc4ccc(Cl)cc4)cc3[nH]c2=O)c1 do in these assays?
Ins promoter up: 0.95; HSV augment: inactive; Dynein transport: -6.8; Autophagy mod: active; Furin inhibitor: -18; INS promoter inh: -130; Dynein inh conf: active

Results for Cc1ccc(/C=N/Nc2nc3ccccc3s2)o1 ?
Ins promoter up: 0.07; HSV augment: inactive; Dynein transport: -0.89; Autophagy mod: inactive; Furin inhibitor: 0; INS promoter inh: 50

What do the screens show for `CC(=O)c1sc2nc(-c3cccs3)cc(C(F)(F)F)c2c1N`?
HSV augment: inconclusive; Dynein transport: -4.3; Autophagy mod: active; Furin inhibitor: -16; Dynein inh conf: active

How did CC1(C)CC(=O)C(C(C#Cc2ccccc2)C2=C(O)CC(C)(C)CC2=O)=C(O)C1 do in these assays?
Ins promoter up: 0.6; HSV augment: inactive; Dynein transport: -2; Autophagy mod: inactive; Furin inhibitor: -22; INS promoter inh: 3

What do the screens show for `COc1ccc(N=C2S/C(=C\c3ccc(N4CCOCC4)o3)C(=O)N2CCc2c[nH]c3ccccc23)cc1`?
HSV augment: inactive; Dynein transport: -9.1; Autophagy mod: active; Furin inhibitor: -4; INS promoter inh: 43; Dynein inh conf: active

Results for Cc1ccc(C)c(N2CCN(Cc3nnnn3C3CCCCC3)CC2)c1 ?
Ins promoter up: 0.58; HSV augment: inactive; Dynein transport: -0.5; Autophagy mod: inactive; Furin inhibitor: -14; INS promoter inh: 19

Results for COc1ccc(N2C(=O)C(F)(F)C2c2ccc(C)cc2)cc1OC (stereo not given) ?
Ins promoter up: -0.04; HSV augment: inactive; Dynein transport: -1; Autophagy mod: inactive; Furin inhibitor: -22; INS promoter inh: 45

How did Cc1ccc(NC(=S)c2nc3ccccc3[nH]2)c(C)c1 do in these assays?
Ins promoter up: -0.6; HSV augment: inactive; Dynein transport: -0.26; Autophagy mod: inactive; Furin inhibitor: 0; INS promoter inh: 67

Compound activity as filed in PubChem.
